# Key:
# [1] = Maximal efficacy (Emax value); type: functional
# Procedure, shortened: (§1)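 GTPγ35S binding on P2 membranes of HEK-293S cells stably expressing human δ receptor (9.7 pmol/mg protein). Filtration after 1 h. Stimulated binding set with 3 µM SNC-80. %Emax from 3-parameter logistic fit.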
# [2] = biological target: Kappa-type opioid receptor (Homo sapiens, UniProt P41145); assay: Binding affinity against cloned human Opioid receptor kappa 1 using [125I]-D-Pro10-dynorphin A[1-11] as radioligand
# [3] = biological target: T1, Delta-type opioid receptor (Homo sapiens, UniProt P41143); assay: Agonist potency was measured using GTP gamma-[35S] binding assay
# Mu-type opioid receptor = Mu-type opioid receptor (Homo sapiens, UniProt P35372); assay: Binding affinity against cloned human Opioid receptor mu 1 using [125I]FK33824 as radioligand
# [4] = biological target: T1, Delta-type opioid receptor; assay: Binding affinity against human opioid receptor delta 1 using [125I]-[D-Ala2]-deltorphin II as radioligand
# [5] = Metabolic stability at a concentration of 100 uM in rat liver microsomes after 1 hr incubation; type: ADME
# Procedure, shortened: (§2)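 Substrate at 10 or 100 µM final (1% DMSO) with rat liver microsomes (0.4 mg/mL protein), 1 mM NADPH, 100 mM phosphate pH 7.4, 37 °C with gentle shaking, in duplicate. Reaction started by NADPH and stopped at 0 and 60 min with ice-cold acetonitrile. After centrifugation, supernatant analysed by LC-MS for % parent remaining. Controls omitted microsomes or NADPH.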
# [6] = Metabolic stability at a concentration of 10 uM in rat liver microsomes after 1 hr incubation; type: ADME; procedure, shortened: as §2
# [7] = Emax value was determined; procedure, shortened: as §1
# Kappa-type opioid receptor, sequence (P41145 whole entry): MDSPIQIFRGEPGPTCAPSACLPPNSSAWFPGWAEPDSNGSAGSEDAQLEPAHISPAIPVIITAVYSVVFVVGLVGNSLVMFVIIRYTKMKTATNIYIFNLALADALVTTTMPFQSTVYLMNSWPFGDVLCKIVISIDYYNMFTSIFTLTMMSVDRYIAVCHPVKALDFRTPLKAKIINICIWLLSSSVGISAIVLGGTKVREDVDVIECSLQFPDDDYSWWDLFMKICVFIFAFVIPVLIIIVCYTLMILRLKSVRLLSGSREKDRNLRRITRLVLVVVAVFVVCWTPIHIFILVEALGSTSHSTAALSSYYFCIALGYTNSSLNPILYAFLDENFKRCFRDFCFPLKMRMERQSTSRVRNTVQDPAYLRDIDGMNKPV
# Mu-type opioid receptor, sequence (P35372 whole entry): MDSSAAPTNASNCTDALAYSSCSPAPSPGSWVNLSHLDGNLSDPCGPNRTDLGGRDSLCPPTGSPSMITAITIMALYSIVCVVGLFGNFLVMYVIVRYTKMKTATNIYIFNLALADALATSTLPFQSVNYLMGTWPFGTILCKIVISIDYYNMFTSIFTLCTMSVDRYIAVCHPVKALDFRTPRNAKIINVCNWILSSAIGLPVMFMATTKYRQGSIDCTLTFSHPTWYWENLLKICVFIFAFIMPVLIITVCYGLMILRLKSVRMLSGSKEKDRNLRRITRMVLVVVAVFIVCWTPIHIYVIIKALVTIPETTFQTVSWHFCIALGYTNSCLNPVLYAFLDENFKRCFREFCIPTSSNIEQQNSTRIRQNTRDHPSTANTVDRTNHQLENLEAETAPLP
# T1 sequence (P41143 whole entry): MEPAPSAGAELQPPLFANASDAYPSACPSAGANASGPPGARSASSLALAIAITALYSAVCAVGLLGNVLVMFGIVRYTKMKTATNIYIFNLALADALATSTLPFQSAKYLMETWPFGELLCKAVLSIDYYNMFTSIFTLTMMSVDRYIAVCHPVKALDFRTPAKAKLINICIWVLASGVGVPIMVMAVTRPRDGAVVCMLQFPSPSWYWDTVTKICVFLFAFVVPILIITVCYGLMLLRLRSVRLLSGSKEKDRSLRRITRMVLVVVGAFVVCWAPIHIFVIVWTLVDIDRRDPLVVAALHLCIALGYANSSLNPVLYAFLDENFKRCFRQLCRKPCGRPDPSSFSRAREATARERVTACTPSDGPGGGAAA
SMILES,Emax [1],IC50 [2],EC50 [3],IC50 (Mu-type opioid receptor),IC50 [4],"remaining at 1 h, 100 µM [5]","remaining at 1 h, 10 µM [6]",Emax [7]
C=CCN1C[C@H](C)N([C@H](c2ccc(C(=O)N(CC)CC)cc2)c2cccc(OC)c2)C[C@H]1C,100%,–,–,–,–,–,–,–
CCN(CC)C(=O)c1ccc(C(c2ccc(C)cc2)N2CCNCC2)cc1 (centres undefined),84%,> 10 µM,0.0781 µM,7.09 µM,0.00842 µM,–,–,–
CCN(CC)C(=O)c1ccc(C(c2cccc3ccccc23)N2CCNCC2)cc1 (centres undefined),99%,4.91 µM,0.018 µM,0.777 µM,0.00236 µM,–,–,–
CCN(CC)C(=O)c1ccc(C(C2CCCCC2)N2CCNCC2)cc1 (centres undefined),–,0.724 µM,–,0.185 µM,0.0984 µM,–,–,–
CCN(CC)C(=O)c1ccc(C(c2cccc(OC)c2)N2CCNCC2)cc1 (centres undefined),109%,> 10 µM,0.042 µM,5.29 µM,0.0248 µM,–,–,–
O=C(O)c1ccc(C(c2ccccc2)N2CCNCC2)cc1 (centres undefined),–,–,–,–,0.41 µM,–,–,–
CCN(CC)C(=O)c1ccc(C(c2ccnc3ccccc23)N2CCNCC2)cc1 (centres undefined),–,–,–,–,0.132 µM,–,–,–
CCCCN1CCN(C(c2ccccc2)c2ccc(C(=O)N(CC)CC)cc2)CC1 (centres undefined),–,> 10 µM,–,0.486 µM,0.0286 µM,–,–,–
CCN(CC)C(=O)c1ccc(C(c2cccc3cccnc23)N2CCNCC2)cc1 (centres undefined),104%,7.02 µM,0.0036 µM,0.632 µM,0.00051 µM,83%,52%,–
CCN(CC)C(=O)c1ccc(C(c2ccc(OC)cc2)N2CCNCC2)cc1 (centres undefined),90%,> 10 µM,0.187 µM,4.54 µM,0.00813 µM,–,–,–
CCN(CC)C(=O)c1ccc(C(c2ccccc2)N2CCN(C)CC2)cc1 (centres undefined),58%,6.97 µM,0.211 µM,> 10 µM,0.0404 µM,–,–,–
CN(C)C(=O)c1ccc(C(c2ccccc2)N2CCNCC2)cc1 (centres undefined),–,–,–,–,0.0604 µM,–,–,–
C=CCN1C[C@H](C)N([C@H](c2ccc(C(=O)N(CC)CC)cc2)c2cccc(O)c2)C[C@H]1C,98%,0.02 µM,0.00012 µM,0.0021 µM,–,59%,4%,–
CCN(CC)C(=O)c1ccc(C(c2ccc3ncccc3c2)N2CCNCC2)cc1 (centres undefined),–,–,–,–,0.0616 µM,–,–,–
CCN(CC)C(=O)c1ccc(C(c2ccccc2)N2CCCNCC2)cc1 (centres undefined),96%,4.53 µM,0.303 µM,2.29 µM,0.0196 µM,–,–,–
CCN(CC)C(=O)c1ccc(C(c2cccc(F)c2)N2CCNCC2)cc1 (centres undefined),97%,> 10 µM,0.0533 µM,5.65 µM,0.0045 µM,–,–,–
CCN(CC)C(=O)c1ccc(C(c2cccc(OC)c2)N2CC(C)NCC2(C)C)cc1 (centres undefined),94%,> 10 µM,0.273 µM,0.284 µM,0.0533 µM,–,–,–
N#Cc1ccc(C(c2ccccc2)N2CCNCC2)cc1 (centres undefined),–,–,–,–,1.29 µM,–,–,–
CCN(CC)Cc1ccc(C(c2ccccc2)N2CCNCC2)cc1 (centres undefined),–,–,–,–,0.555 µM,–,–,–
CCN(CC)C(=O)c1ccc(C(c2ccccc2)N2CCNCC2)cc1 (centres undefined),104%,–,–,–,–,89%,60%,–
CCN(CC)C(=O)c1ccc(C(c2ccccc2)C2CCNCC2)cc1 (centres undefined),97%,> 10 µM,–,> 10 µM,–,–,–,–
CCN(CC)C(=O)c1ccc(C(c2ccc3ccccc3c2)N2CCNCC2)cc1 (centres undefined),110%,> 10 µM,0.05 µM,2.68 µM,0.00763 µM,–,–,–

SMILES,Emax [1],IC50 [2],EC50 [3],IC50 (Mu-type opioid receptor),IC50 [4],"remaining at 1 h, 100 µM [5]","remaining at 1 h, 10 µM [6]",Emax [7]
CCNC(=O)c1ccc(C(c2ccccc2)N2CCNCC2)cc1 (centres undefined),–,–,–,–,0.175 µM,–,–,–
CC(C)(O)c1ccc(C(c2ccccc2)N2CCNCC2)cc1 (centres undefined),–,–,–,–,0.406 µM,–,–,–
CCN(CC)C(=O)c1ccc(C(c2ccccc2)N2CCOCC2)cc1 (centres undefined),–,–,–,–,> 10 µM,–,–,–
CCN(CC)S(=O)(=O)c1ccc(C(c2ccccc2)N2CCNCC2)cc1 (centres undefined),110%,–,0.635 µM,–,0.0379 µM,–,–,–
CCN(CC)C(=O)c1ccc(C(c2ccccc2)N2CCCCC2)cc1 (centres undefined),–,–,–,–,2.23 µM,–,–,–
CCN(CC)C(=O)c1ccc(C(c2cccc3cnccc23)N2CCNCC2)cc1 (centres undefined),106%,> 10 µM,0.0546 µM,1.48 µM,0.00411 µM,–,–,–
CCN(CC)C(=O)c1ccc(C(c2ccccc2)N(C)CCNC)cc1 (centres undefined),–,> 10 µM,–,6.97 µM,0.0916 µM,–,–,–
CCC(CC)C(=O)c1ccc(C(c2ccccc2)N2CCNCC2)cc1 (centres undefined),–,–,–,–,0.1 µM,–,–,–
CCN(CC)C(=O)c1ccc(C(c2cccc(OC)c2)N2CC(C)(C)NCC2C)cc1 (centres undefined),100%,> 10 µM,0.0104 µM,0.62 µM,0.00844 µM,–,–,–
CCN(CC)C(=O)c1ccc(C(c2ccc3cccnc3c2)N2CCNCC2)cc1 (centres undefined),–,3.16 µM,0.00686 µM,1.02 µM,0.0011 µM,–,–,100%
CN1CCc2cc(-c3ccc(C(c4ccccc4)N4CCNCC4)cc3)ccc2C1=O (centres undefined),–,–,–,–,1.65 µM,–,–,–
CCN(CC)C(=O)c1ccc(C(c2ccc(Cl)cc2)N2CCNCC2)cc1 (centres undefined),107%,> 10 µM,0.113 µM,5.33 µM,0.0193 µM,–,–,–
CCN(CC)C(=O)c1ccc(C(c2ccccc2)N2CCN(CC3CC3)CC2)cc1 (centres undefined),–,> 5.6 µM,–,2.4 µM,0.0353 µM,–,–,–
CC(=O)c1ccc(C(c2ccccc2)N2CCNCC2)cc1 (centres undefined),–,–,–,–,1.05 µM,–,–,–
CCN(CC)C(=O)c1ccc(C(c2ccc3cc[nH]c3c2)N2CCNCC2)cc1 (centres undefined),105%,3.97 µM,0.0449 µM,2.22 µM,0.00681 µM,–,–,–
C=CCN1CCN(C(c2ccccc2)c2ccc(C(=O)N(CC)CC)cc2)CC1 (centres undefined),109%,7.57 µM,0.033 µM,5.06 µM,0.0159 µM,–,–,–
CCN(CC)C(=O)c1ccc(C(c2cccc3c2OC(C)(C)C3)N2CCNCC2)cc1 (centres undefined),101%,> 7.6 µM,0.0071 µM,0.785 µM,0.00115 µM,93%,43%,–
CCN(CC)C(=O)c1ccc(C(c2ccccc2)N2CCN(C(C)=O)CC2)cc1 (centres undefined),–,–,–,–,> 2 µM,–,–,–
c1ccc(C(c2ccc(-c3nnn[nH]3)cc2)N2CCNCC2)cc1 (centres undefined),–,–,–,–,0.25 µM,–,–,–
NC(=O)c1ccc(C(c2ccccc2)N2CCNCC2)cc1 (centres undefined),–,–,–,–,0.509 µM,–,–,–
COC(=O)c1ccc(C(c2ccccc2)N2CCNCC2)cc1 (centres undefined),–,–,–,–,0.307 µM,–,–,–

# — ChEMBL document CHEMBL1133468, “New diarylmethylpiperazines as potent and selective nonpeptidic delta opioid receptor agonists with increased In vitro metabolic stability” (J Med Chem, 2000)
